Assay results reported in PMC6619336 (Clinical Pharmacology in Drug Development, 2018).
Where two headings read alike, the source gives them in different places. Marks after values point to notes of the source that are not given here.

Legend:
[1] = subjects with moderate hepatic impairment; cited from earlier work
VZV = conditions: preclinical studies; cited from earlier work
[2] = Metabolic profiling of 14C-amenamevir in plasma, urine and feces; assay type: in vivo, human; conditions: single oral 200 mg
In short: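 After one fasted oral 200 mg dose of 14C-labelled test compound in 8% hydroxypropyl-β-cyclodextrin, healthy men gave plasma predose and at 0.5, 1, 2, 4, 6, 8, 10 and 12 h. Urine and fecal homogenates (stored at −70 °C) were also collected. Radiochromatograms were run by HPLC for all matrices. Urine and fecal metabolites were identified by LC-MS/MS.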

[3] = 300‐mg dose (capsule); mean ± SD; study 15L‐CL‐001; cited from earlier work
[4] = assay type: in vivo, human
In short: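 Six healthy men were dosed fasted, orally, once at 200 mg of 14C-labelled test compound (1.8 MBq) in water with 8% hydroxypropyl-β-cyclodextrin. Blood was drawn predose and from 15 min to 72 h, kept on ice, and spun at 1500g for 10 min at 4 °C within 30 min. Plasma radioactivity was read by liquid scintillation and parent by LC-MS/MS. Parameters were noncompartmental, with values below LLOQ set to zero.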

[5] = assay type: in vivo, human; remark: listed apart in the source
In short: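 Healthy men (n = 6) got one fasted oral 200 mg dose of 14C-labelled test compound (1.8 MBq) in water with 8% hydroxypropyl-β-cyclodextrin. Urine and feces were collected for 8 days. Expired air was sampled predose to 72 h and trapped in 1 N hyamine hydroxide with phenolphthalein. Urine and feces were homogenized, and radioactivity was read by liquid scintillation. Urinary parent was measured by LC-MS/MS. CL_R = Ae/AUC over the largest common quantifiable interval.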

cytochrome P450 (CYP) 3A = conditions: cited from earlier work
[6] = Safety and tolerability of single-dose amenamevir in healthy volunteers; assay type: in vivo, human; conditions: single 200 mg dose; for subjects with treatment‐emergent AEs: 6 subjects dosed
In short: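 Six healthy men aged 18–65 years received one fasted oral 200 mg dose and were monitored from screening through admission, discharge and a post-study visit. Adverse events were collected from spontaneous reports and non-leading questioning, coded with MedDRA v10.0, and graded for severity and treatment relation. Checks covered blood pressure, heart rate, ECG, physical examination, chemistry, hematology, urinalysis, serology and drug/alcohol screens.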

[7] = single 300‐mg (capsule) dose, day 1 of administration; study 15L‐CL‐003; cited from earlier work
[8] = subjects with severe renal impairment; cited from earlier work
[9] = 300‐mg dose (capsule); mean ± SD; study 15L‐CL‐002; cited from earlier work
[10] = healthy volunteers, cited from earlier work
[11] = ^14C‐radioactivity in plasma, single oral 200 mg, n = 6, mean ± SD
[12] = ^14C‐radioactivity in whole blood, single oral 200 mg, n = 6, mean ± SD
[13] = ^14C‐radioactivity, single oral 200 mg
[14] = single oral 200 mg, n = 5, mean ± SD, 8 days of sampling

In the case of `Cc1cccc(C)c1N(CC(=O)Nc1ccc(-c2ncon2)cc1)C(=O)C1CCS(=O)(=O)CC1` [Amenamevir], the “pharmacokinetic profile in moderate hepatic impairment” value [1] is given as “not significantly altered”, the “activity against VZV compared with acyclovir and valacyclovir” value (VZV) is given as “more potent than acyclovir and valacyclovir” and the “share of the administered dose in feces” value ([2]; feces 0 to 72 hours after the dose) is given as less than 0.1%. The “share of the total radioactivity in plasma” value ([2]; plasma samples 0.5 to 12 hours after the dose) was 80%, the “share of the total radioactivity excreted in urine” value ([2]; urine 0–48 hours after the dose) was “approximately 55%” and the “half‐life” value [3] was 6.88 ± 0.56 h. For the same compound, the “peak concentration of drug in blood plasma” value [3] was 1040 ± 264 ng/mL, the AUCinf [4, 11] was 10,997 ± 2530 ng · h/mL and the AUClast [4, 11] was 10,076 ± 2912 ng · h/mL. For the same compound, the Cmax [4, 11] was 1041 ± 324 ng/mL, the t½ [4, 11] was 8.03 ± 0.81 h and the tmax ([4]; ^14C‐radioactivity in plasma, single oral 200 mg, n = 6, median (range)) was 1.00 (1.00–3.02) hours. For the same compound, the AUCinf [4, 12] was 10,425 ± 2265 ng · h/mL, the AUClast [4, 12] was 8530 ± 2263 ng·h/mL and the Cmax [4, 12] was 919 ± 284 ng/mL. The t½ [4, 12] was 9.19 ± 2.13 h, the tmax ([4]; ^14C‐radioactivity in whole blood, single oral 200 mg, n = 6, median (range)) was 1.00 (1.00–2.00) hours and the “Whole blood:plasma ratio of AUCinf” value [4, 13] was 0.951. For the same compound, the “Whole blood:plasma ratio of AUClast” value [4, 13] was 0.852, the “Whole blood:plasma ratio of Cmax” value [4, 13] was 0.885 and the AUC(0-inf) ([4]; human, plasma, po, 200 mg) was 8820 ± 2510 ng·h/mL. It also gave an AUC(0-t) ([4]; human, plasma, po, 200 mg) of 8690 ± 2490 ng·h/mL, a Cmax ([4]; human, plasma, po, 200 mg) of 1020 ± 404 ng/mL and a half-life ([4]; human, plasma, po, 200 mg) of 7.65 ± 0.49 h. The tmax ([4]; human, plasma, po, 200 mg) was 1.5 h, the CL renal ([5]; human, urine and plasma, po, 200 mg) was 40.7 mL/min and the “dose eliminated by 168 hours after the dose” value ([5]; single oral 200 mg) was greater than 95%. The “Ae expired air (cumulative recovery of ^14C‐radioactivity)” value ([5]; single oral 200 mg, N = 6, listed as 14C‐amenamevir) was 0%, the “Ae urine (cumulative recovery of ^14C‐radioactivity)” value ([5]; single oral 200 mg, N = 6, mean ± SD, 8 days of sampling) was 20.6 ± 4.0% and the “Ae feces (cumulative recovery of ^14C‐radioactivity)” value [5, 14] was 74.6 ± 3.0 ^a %. For the same compound, the “Ae total (cumulative recovery of ^14C‐radioactivity)” value [5, 14] was 95.3%, the “Ae total (cumulative recovery of ^14C‐radioactivity)” value ([5]; single oral 200 mg, n = 5, mean ± SD, 8 days of sampling, listed as 14C‐amenamevir) was 95.3 ± 1.8 ^a % and the “Cumulative Aelast (amenamevir excreted into urine)” value ([5]; unchanged amenamevir in urine by LC‐MS/MS, single oral 200 mg, N = 6, mean ± SD) was 20.9 ± 5.5 mg. For the same compound, the “relation to CYP3A” value (cytochrome P450 (CYP) 3A) was “both a substrate and inducer”, the “clinical laboratory evaluations, vital signs, electrocardiogram recordings” value [6] was “No clinically important abnormalities” and the “deaths, serious AEs, or AEs resulting in discontinuation” value [6] was “No deaths, serious AEs, or AEs resulting in discontinuation were reported”. For the same compound, the “subjects with treatment‐emergent AEs” value [6] was 3, the “subjects with treatment‐emergent AEs” value ([6]; listed as amenamevir) was “Three” and the “severity of AEs” value ([6]; all 3 AEs) was “mild”. For the same compound, the safety and tolerability ([6]; healthy male subjects, n = 6) was “safe and well tolerated”, the “drug excreted in the urine” value [7] was 11.07% and the renal clearance [7] was 2.45 L/h. For the same compound, the “renal clearance in severe renal impairment” value [8] was “reduced renal clearance”, the “half‐life” value [9] was 7.85 ± 1.62 h and the “peak concentration of drug in blood plasma” value [9] was 1093 ± 201 ng/mL. The “dose proportionality of pharmacokinetics” value [10] was “less than dose proportional” and the safety and tolerability ([10]; single doses of 5 to 2400 mg or 300 to 600 mg/day for 7 days) was “safe and well tolerated”.
